The record followed here is ChEMBL document CHEMBL4152315, “Rational modification of a lead molecule: Improving the antifungal activity of indole - triazole - amino acid conjugates” (Eur J Med Chem, 2018).

In series [1] the test system is Candida albicans. The series is described as follows: Antifungal activity against Candida albicans MTCC 3958 assessed as zone of growth inhibition after 48 hrs. The format is functional. Put shortly:
(§1)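 Agar well diffusion: Malt Yeast Agar (C. albicans) or Czapek Yeast Extract Agar (A. niger) swabbed with 100 µL inoculum at 1×10^5 CFU/mL; 6 mm wells filled with 128 µg/50 µL compound in 5% DMSO (10% DMSO for poorly soluble ones). DMSO negative controls, fluconazole reference. 28 °C for 48 h; zone of inhibition as mean of triplicates.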

The subject of series [2] is Aspergillus niger. Description: Antifungal activity against Aspergillus niger MTCC 9933 assessed as zone of growth inhibition after 48 hrs. The format is functional. Put shortly: as §1
In series [3] the test system is Candida albicans. Description: Antifungal activity against Candida albicans MTCC 3958 after 48 hrs. It is filed as functional. The note with it: MTCC 3958, 48 h. The gist of the method: (§2)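 Broth tube dilution MIC: tested at 128, 64, 32, 16 and 8 μg/mL; Yeast Malt Broth for C. albicans, Czapek Dox Broth for A. niger. Inoculum 1×10³ CFU/mL final; 5% DMSO negative control, fluconazole reference. Incubated dark on rotary shaker (180 rpm), 28 °C, 48 h (C. albicans) or 72 h (A. niger); lowest concentration preventing visible growth recorded.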

Series [4] deals with Aspergillus niger. The series is described as follows: Antifungal activity against Aspergillus niger MTCC 9933 after 72 hrs. The format is functional. The note with it: MTCC 9933, 72 h. Put shortly: as §2
Series [5] has as its system Erythrocyte. Description: Cytotoxicity against sheep RBC assessed as cell viability at 1 mg/ml after 24 hrs by MTT assay relative to control. The format is cell-based, Ovis aries. Put shortly: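 Sheep blood mixed 10:3 with Alsever's solution. Plasma was removed by centrifugation, and cells were washed three times in 1X PBS and diluted to 1×10^5 cells/mL. Cells were preincubated 24 h at 37 °C, then exposed to compound for 24 h at 37 °C. MTT (5 mg/ml stock) was added for 4 h, formazan was dissolved in DMSO, and A595 was read. Control wells received 10% DMSO diluent.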
In general terms: Tetrazolium dyes change colour on reduction, which living cells bring about.

As usually defined, the MIC90 is an inhibitory concentration at the 90% level, which refers to growth in some studies and to a panel of isolates in others.

Converted amounts (≈) assume the structure as drawn.

As to `O=C(N[C@@H](Cc1ccc(OCc2cn(Cc3ccccc3)nn2)cc1)C(=O)O)C(=O)c1cn(Cc2cn(Cc3ccccc3)nn2)c2ccccc12`, the results for the “inhibition zone (IZ)” value in series [1] and in series [2] were 16 mm and 15 mm, respectively. Moreover, the MIC90 was determined as 16 µg/mL (≈ 23 µM) in series [3] and 32 µg/mL (≈ 46.1 µM) in series [4]. For the same compound, the Activity result in series [5] is given as “Non-Toxic”.

Consider `COC(=O)CC[C@H](NC(=O)C(=O)c1c[nH]c2ccccc12)C(=O)OC`, for which, in series [2], the “inhibition zone (IZ)” value was 9 mm. The same compound yielded an MIC90 in series [4] of more than 128 µg/mL.

With `C#CCn1cc(C(=O)C(=O)N[C@@H](Cc2c[nH]c3ccccc23)C(=O)OC)c2ccccc21`, the “inhibition zone (IZ)” value in series [1] is reported as 10 mm; in series [2] it was 9 mm. Besides, the values for the MIC90 in series [3] and in series [4] were 128 µg/mL (≈ 299 µM) and more than 128 µg/mL, respectively.

Regarding `COC(=O)C[C@H](NC(=O)C(=O)c1cn(Cc2cn(Cc3ccccc3)nn2)c2ccccc12)C(=O)OC`, in series [1], the “inhibition zone (IZ)” value stood at 11 mm. The compound further gave an MIC90 in series [3] of 128 µg/mL (≈ 254 µM).

Take `O=C(O)CNC(=O)C(=O)c1cn(Cc2cn(Cc3ccccc3)nn2)c2ccccc12`: the “inhibition zone (IZ)” value in series [1] was found to be 13 mm; in series [2], 10 mm. Besides, the values for the MIC90 in series [3] and in series [4] were 32 µg/mL (≈ 76.7 µM) and 128 µg/mL (≈ 307 µM), respectively.

On to `O=C(O)C[C@H](NC(=O)C(=O)c1cn(Cc2cn(Cc3ccccc3)nn2)c2ccccc12)C(=O)O`, for which the “inhibition zone (IZ)” value is listed as 15 mm in series [1] and 13 mm in series [2]. Further, the MIC90 in series [3] worked out at 32 µg/mL (≈ 67.3 µM); in series [4], 64 µg/mL (≈ 135 µM).

On to `C#CCn1cc(C(=O)C(=O)NCC(=O)OC)c2ccccc21`, for which the “inhibition zone (IZ)” value in series [1] is 11 mm. In series [3], the MIC90 worked out at 64 µg/mL (≈ 215 µM).

For `O=C(N[C@@H](Cc1c[nH]c2ccccc12)C(=O)O)C(=O)c1cn(Cc2cn(Cc3ccccc3)nn2)c2ccccc12`, the “inhibition zone (IZ)” value in series [1] and in series [2] was 14 mm in each case. Further, the MIC90 in series [3] is 32 µg/mL (≈ 58.5 µM); in series [4] it was more than 32 µg/mL.

For the compound `COC(=O)[C@H](Cc1ccc(OCc2cn(Cc3ccccc3)nn2)cc1)NC(=O)C(=O)c1cn(Cc2cn(Cc3ccccc3)nn2)c2ccccc12`, in series [2], the “inhibition zone (IZ)” value was 13 mm. For the same compound, the MIC90 in series [4] was determined as 64 µg/mL (≈ 90.3 µM).

In the case of `COC(=O)[C@H](Cc1c[nH]c2ccccc12)NC(=O)C(=O)c1c[nH]c2ccccc12`, in series [1], the “inhibition zone (IZ)” value is reported as 14 mm. Further, the MIC90 in series [3] was found to be 32 µg/mL (≈ 82.2 µM).

For `COC(=O)[C@H](Cc1c[nH]c2ccccc12)NC(=O)C(=O)c1cn(Cc2cn(Cc3ccccc3)nn2)c2ccccc12`, the “inhibition zone (IZ)” value is given as 9 mm in series [1] and 12 mm in series [2]. The results for the MIC90 in series [3] and in series [4] were 128 µg/mL (≈ 228 µM) and 64 µg/mL (≈ 114 µM), respectively.

As for `COC(=O)[C@H](Cc1ccc(O)cc1)NC(=O)C(=O)c1c[nH]c2ccccc12`, the “inhibition zone (IZ)” value in series [2] is recorded as 9 mm. In addition, the MIC90 in series [4] was more than 128 µg/mL.

As for `COC(=O)CNC(=O)C(=O)c1cn(Cc2cn(Cc3ccccc3)nn2)c2ccccc12`, the “inhibition zone (IZ)” value in series [1] turned out to be 12 mm; in series [2] it was 11 mm. The MIC90 in series [3] and in series [4] was 64 µg/mL (≈ 148 µM) throughout.

As to `C#CCn1cc(C(=O)C(=O)N[C@@H](CCC(=O)OC)C(=O)OC)c2ccccc21`, the “inhibition zone (IZ)” value in series [1] came out at 9 mm. In series [3], the MIC90 turned out to be 128 µg/mL (≈ 333 µM).

With `COC(=O)CC[C@H](NC(=O)C(=O)c1cn(Cc2cn(Cc3ccccc3)nn2)c2ccccc12)C(=O)OC`, the “inhibition zone (IZ)” value in series [1] is listed as 10 mm; in series [2] it was 11 mm. For the same compound, the MIC90 in series [3] and in series [4] was 64 µg/mL (≈ 124 µM) throughout.

For `C#CCn1cc(C(=O)C(=O)N[C@@H](Cc2ccc(O)cc2)C(=O)OC)c2ccccc21`, the “inhibition zone (IZ)” value in series [1] is 11 mm; in series [2], 10 mm. The figures for the MIC90 in series [3] and in series [4] were 64 µg/mL (≈ 158 µM) and 128 µg/mL (≈ 317 µM), respectively.

Consider `O=C(O)CC[C@H](NC(=O)C(=O)c1cn(Cc2cn(Cc3ccccc3)nn2)c2ccccc12)C(=O)O`, for which the “inhibition zone (IZ)” value in series [1] is listed as 14 mm; in series [2], 12 mm. Also, the MIC90 was 32 µg/mL (≈ 65.4 µM) in series [3] and more than 32 µg/mL in series [4].

For `O=C(N[C@@H](Cc1ccc(O)cc1)C(=O)O)C(=O)c1cn(Cc2cn(Cc3ccccc3)nn2)c2ccccc12`, the “inhibition zone (IZ)” value in series [1] stood at 15 mm; in series [2], 13 mm. The MIC90 in series [3] is 16 µg/mL (≈ 30.6 µM); in series [4], more than 32 µg/mL.

`OC(Cn1cncn1)(Cn1cncn1)c1ccc(F)cc1F` [FLUCONAZOLE]: the “inhibition zone (IZ)” value in series [1] was determined as 19 mm; in series [2], 18 mm. Moreover, the MIC90 was 16 µg/mL (≈ 52.2 µM) in series [3] and 8 µg/mL (≈ 26.1 µM) in series [4].

Consider `C#CCOc1ccc(C[C@H](NC(=O)C(=O)c2cn(CC#C)c3ccccc23)C(=O)OC)cc1`, for which the “inhibition zone (IZ)” value in series [1] and in series [2] was 13 mm throughout. Also, the MIC90 in series [3] and in series [4] was 64 µg/mL (≈ 145 µM) in each case.

As to `COC(=O)C[C@H](NC(=O)C(=O)c1c[nH]c2ccccc12)C(=O)OC`, the entries for the “inhibition zone (IZ)” value in series [1] and in series [2] were 15 mm and 13 mm, respectively. In addition, the MIC90 in series [3] came to 32 µg/mL (≈ 96.3 µM); in series [4] it was 64 µg/mL (≈ 193 µM).

With `COC(=O)CNC(=O)C(=O)c1c[nH]c2ccccc12`, in series [1], the “inhibition zone (IZ)” value is listed as 10 mm. The compound further came in with an MIC90 in series [3] of 128 µg/mL (≈ 492 µM).

As for `C#CCn1cc(C(=O)C(=O)N[C@@H](CC(=O)OC)C(=O)OC)c2ccccc21`, the “inhibition zone (IZ)” value in series [1] was determined as 13 mm. Moreover, the MIC90 in series [3] came to 64 µg/mL (≈ 173 µM).

As to `COC(=O)[C@H](Cc1ccc(O)cc1)NC(=O)C(=O)c1cn(Cc2cn(Cc3ccccc3)nn2)c2ccccc12`, the figures for the “inhibition zone (IZ)” value in series [1] and in series [2] were 8 mm and 10 mm, respectively. Moreover, the MIC90 in series [3] and in series [4] was 128 µg/mL (≈ 238 µM) throughout.
